Results: ChEMBL document CHEMBL2169846, “Design and synthesis of Pictet-Spengler condensation products that exhibit oncogenic-RAS synthetic lethality and induce non-apoptotic cell death” (Bioorg Med Chem Lett, 2012)
Active and inactive are the calls of the source. No cut-off for these calls is given here.

Assays:
[1] = Cytotoxicity against human HT1299 cells after 48 hrs by alamar blue assay; format: functional; conditions: HT1299, 48 h, read-out: LC50 (the source's name)
[2] = test system: HT-1080; experiment: Cytotoxicity against human HT1080 after 48 hrs by alamar blue assay in presence of deferoxamine; format: functional, cell-based
Method in brief: (§1)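 HT1080 cells given the test compound together with a rescue agent: deferoxamine 152 µM, α-tocopherol 100 µM, z-VAD-fmk 45 µM or Boc-D-fmk 50 µM. Viability read out afterwards.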

[3] = molecular target: E3 ubiquitin-protein ligase Mdm2 (Homo sapiens) (UniProt Q00987); experiment: Inhibition of wild type Mdm2 at 20 ug/mL after 2 hrs by cell-based luciferase assay
E3 ubiquitin-protein ligase Mdm2 (Homo sapiens), sequence (Q00987 whole entry, looked up): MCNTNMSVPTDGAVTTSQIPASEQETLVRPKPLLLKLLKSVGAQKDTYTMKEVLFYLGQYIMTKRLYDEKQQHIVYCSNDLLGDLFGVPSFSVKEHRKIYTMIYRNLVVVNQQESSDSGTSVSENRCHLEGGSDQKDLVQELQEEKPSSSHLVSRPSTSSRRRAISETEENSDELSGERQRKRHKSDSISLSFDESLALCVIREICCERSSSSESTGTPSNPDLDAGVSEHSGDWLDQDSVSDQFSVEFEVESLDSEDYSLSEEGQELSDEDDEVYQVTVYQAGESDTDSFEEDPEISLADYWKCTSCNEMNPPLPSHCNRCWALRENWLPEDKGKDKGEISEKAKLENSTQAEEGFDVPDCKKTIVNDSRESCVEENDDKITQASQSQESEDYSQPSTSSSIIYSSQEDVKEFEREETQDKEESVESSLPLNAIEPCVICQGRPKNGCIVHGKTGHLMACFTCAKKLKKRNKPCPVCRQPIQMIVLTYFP

[4] = test system: BJeLR; experiment: Cytotoxicity against human BJeLR cells expressing RAS G12V mutant at 30 uM at 24 hrs by trypan blue staining; format: functional, cell-based
Method in brief: (§2)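 Time-course in BJ-TERT/LT/ST/RAS^V12 cells exposed for the designated times to erastin (10 µM), test compound (30 µM) or RSL3 (0.57 µM) to follow onset of death. Data representative of duplicate experiments.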

[5] = Growth inhibition of human BJeH-LT cells expressing wild type RAS relative to control; format: functional
Method in brief: (§3)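 Four cell lines treated for 48 h in a two-fold, 7-point dilution series. Viability by Alamar blue reading. LC50 and maximum growth-inhibitory efficacy were tabulated as ± SEM of triplicates.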

[6] = test system: HT-1080; experiment: Cytotoxicity against human HT1080 after 48 hrs by alamar blue assay in presence of alpha-tocopherol; format: functional, cell-based; method in brief: as §1
[7] = test system: RKO; experiment: Cytotoxicity against human RKO cells after 48 hrs by alamar blue assay; format: functional; conditions: read-out: LC50 (the source's name)
[8] = test system: BJeLR; experiment: Induction of reactive oxygen species production in human BJeLR cells expressing RAS G12V mutant after 18 hrs by DCF-based flow cytometric analysis; format: functional, cell-based
[9] = Growth inhibition of human DRD cells expressing RAS G12V mutant relative to control; format: functional; method in brief: as §3
[10] = test system: BJeLR; experiment: Induction of apoptosis in human BJeLR cells expressing RAS G12V mutant assessed as caspase 3 activation after 28 hrs by Apo-One assay; format: functional, cell-based
Method in brief: (§4)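 BJ-TERT and BJ-TERT/LT/ST/RAS(V12) cells given compound as a two-fold, 14-point dilution series for 28 h. Alamar blue then added for viability, and caspase 3/7 activation detected by Apo-ONE in the same wells.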

[11] = test system: HT-1080; experiment: Cytotoxicity against human HT1080 after 48 hrs by alamar blue assay in presence of Boc-D-fmk; format: functional, cell-based; method in brief: as §1
[12] = Stability of the compound assessed as GSH adduct formation after 24 hrs by mass spectroscopy; format: physicochemical
[13] = test system: BJeH; experiment: Cytotoxicity against human BJeH cells expressing wild type RAS at 30 uM after 24 hrs by trypan blue staining; format: functional, cell-based
[14] = test system: BJeLR; experiment: Induction of apoptosis in human BJeLR cells expressing RAS G12V mutant assessed as caspase 7 activation after 28 hrs by Apo-One assay; format: functional, cell-based; method in brief: as §4
[15] = Cytotoxicity against human BJeH cells expressing wild type RAS after 48 hrs by alamar blue assay; format: functional, cell-based; conditions: read-out: LC50 (the source's name)
[16] = Cytotoxicity against human BJeLR cells expressing RAS G12V mutant; format: functional; conditions: read-out: LC50 (the source's name)
[17] = test system: BJeLR; experiment: Cytotoxicity against human BJeLR cells expressing RAS G12V mutant at 30 uM at 12 hrs by trypan blue staining; format: functional, cell-based; method in brief: as §2
[18] = test system: HT-1080; experiment: Cytotoxicity against human HT1080 after 48 hrs by alamar blue assay in presence of z-VAD-fmk; format: functional, cell-based; method in brief: as §1
[19] = Selectivity ratio of LC50 for human BJeH cells to LC50 for human DRD cells; format: functional
Method in brief: (§5)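 LC50 of BJ-TERT divided by LC50 of the RAS(V12)-transformed line or of DRD cells.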

[20] = test system: E3 ubiquitin-protein ligase Mdm2 (Homo sapiens), Q00987 [C464A]; experiment: Inhibition of Mdm2 C464A mutant at 20 ug/mL after 2 hrs by cell-based luciferase assay
E3 ubiquitin-protein ligase Mdm2 (Homo sapiens), Q00987 [C464A], sequence (Q00987 whole entry C464A): as the sequence (Q00987 whole entry, looked up) above, with C464A counted along it

[21] = test system: BJeH; experiment: Induction of reactive oxygen species production in human BJeH cells expressing wild type RAS after 18 hrs by DCF-based flow cytometric analysis; format: functional, cell-based
[22] = Selectivity ratio of LC50 for human BJeH cells to LC50 for human BJeLR cells expressing RAS G12V mutant; format: functional; method in brief: as §5
[23] = Growth inhibition of human BJeLR cells expressing RAS G12V mutant relative to control; format: functional; method in brief: as §3
[24] = Growth inhibition of human BJeH cells expressing wild type RAS relative to control; format: functional; method in brief: as §3
[25] = test system: BJeLR; experiment: Cytotoxicity against human BJeLR cells expressing RAS G12V mutant at high concentration after 28 hrs by alamar blue assay; format: functional, cell-based
Method in brief: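 BJ-TERT/LT/ST/RAS^V12 cells treated for 28 h across a two-fold, 14-point dilution series. Viability was read by Alamar blue, and caspase 3/7 activation was detected by Apo-ONE in the same cells.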

[26] = test system: BJeH; experiment: Induction of apoptosis in human BJeH cells expressing wild type RAS assessed as caspase 3 activation after 28 hrs by Apo-One assay; format: functional, cell-based; method in brief: as §4
[27] = Cytotoxicity against human BJeH-LT cells expressing wild type RAS; format: functional; conditions: read-out: LC50 (the source's name)
[28] = Cytotoxicity against human BJeLR cells expressing RAS G12V mutant after 48 hrs by alamar blue assay; format: functional, cell-based; conditions: read-out: LC50 (the source's name)
[29] = test system: BJeH; experiment: Induction of apoptosis in human BJeH cells expressing wild type RAS assessed as caspase 7 activation after 28 hrs by Apo-One assay; format: functional, cell-based; method in brief: as §4
[30] = Cytotoxicity against human BJeH cells expressing wild type RAS; format: functional; conditions: read-out: LC50 (the source's name)
[31] = Ratio of MEL24 LC50 to compound LC50 for human BJeLR cells expressing RAS G12V mutant; format: functional
[32] = test system: MCF7; experiment: Cytotoxicity against human MCF7 cells at 20 ug/mL after 48 hrs by alamar blue assay; format: functional, cell-based
Method in brief: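 Each cell line exposed for 48 h to a 2-fold, 12-point dilution series beginning at 20 µg/mL. Viability by Alamar blue; LC50 derived from the curves.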

[33] = Stability of the compound in phosphate buffered saline after 24 hrs by mass spectroscopy; format: physicochemical; conditions: buffer
[34] = Cytotoxicity against human DRD cells expressing RAS G12V mutant; format: functional; conditions: read-out: LC50 (the source's name)

With `CCOC(=O)C1c2c(c3ccccc3n2C)CCN1C(=O)OC` (centres undefined) the CC50 [1] was 30 µM, the Activity [2] was “inactive” and the inhibition [3] was “inactive”. For the same compound, the Activity [4] was “Active”, the “growth inhibition (GI)” value [5] was 8.5% and the Activity [6] was “inactive”. For the same compound, the CC50 [7] was 31.6 µM, the Activity [8] was “Active” and the “growth inhibition (GI)” value [9] was 67%. For the same compound, the Activity [10] was “inactive”, the Activity [11] was “Active” and the Stability [12] was “Stable”. The Activity [13] was “inactive”, the Activity [14] was “inactive” and the CC50 [15] was 63.2 µM. For the same compound, the CC50 [16] was 20.3 µM, the Activity [17] was “Active” and the Activity [18] was “Active”. The Ratio [19] was 3, the inhibition [20] was “inactive” and the Activity [21] was “Active”. The Ratio [22] was 10, the “growth inhibition (GI)” value [23] was 98.7% and the “growth inhibition (GI)” value [24] was 22.1%. For the same compound, the Activity [25] was “Active”, the Activity [26] was “inactive” and the CC50 [27] was 266 µM. The CC50 [28] was 6.3 µM, the Activity [29] was “inactive” and the CC50 [30] was 179 µM. The Ratio [31] was 4, the Activity [32] was “inactive” and the Stability [33] was “Stable”. For the same compound, the CC50 [34] was 102 µM.
